Source: ChEMBL document CHEMBL1138430, “Novel tetrahydroisoquinolines are histamine H3 antagonists and serotonin reuptake inhibitors” (Bioorg Med Chem Lett, 2007)

Assays:
Histamine H3 receptor [1] = molecular target: T1, Histamine H3 receptor (Homo sapiens, UniProt Q9Y5N1); assay: Antagonist activity at human histamine H3 receptor; type: functional; details: read-out: pA2 (converted)
[2] = molecular target: Sodium-dependent serotonin transporter (Homo sapiens, UniProt P31645); assay: Binding affinity at human SERT
Chain of Sodium-dependent serotonin transporter (Homo sapiens, UniProt P31645) (P31645 whole entry): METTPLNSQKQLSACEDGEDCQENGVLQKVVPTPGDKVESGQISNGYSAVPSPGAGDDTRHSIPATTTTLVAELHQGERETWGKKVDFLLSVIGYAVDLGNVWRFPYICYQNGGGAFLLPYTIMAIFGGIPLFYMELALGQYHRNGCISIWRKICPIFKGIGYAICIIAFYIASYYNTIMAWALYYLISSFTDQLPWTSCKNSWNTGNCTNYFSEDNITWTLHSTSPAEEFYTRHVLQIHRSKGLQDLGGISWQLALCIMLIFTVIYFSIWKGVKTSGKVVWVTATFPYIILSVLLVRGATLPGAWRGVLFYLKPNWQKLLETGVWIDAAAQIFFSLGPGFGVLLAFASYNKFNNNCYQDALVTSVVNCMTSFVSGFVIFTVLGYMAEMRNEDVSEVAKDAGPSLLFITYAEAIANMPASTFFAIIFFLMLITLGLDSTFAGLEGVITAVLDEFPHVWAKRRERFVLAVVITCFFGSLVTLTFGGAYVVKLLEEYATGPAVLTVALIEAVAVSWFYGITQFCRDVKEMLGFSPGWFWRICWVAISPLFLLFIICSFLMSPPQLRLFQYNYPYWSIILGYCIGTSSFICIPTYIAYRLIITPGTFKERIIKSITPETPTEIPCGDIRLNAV

[3] = Plasma clearance in po and iv dosed rat; type: ADME, organism-based
[4] = (§1) Bioavailability in po dosed rat; type: ADME, organism-based; details: in vivo
[5] = (§2) Volume of distribution at steady state in po and iv dosed rat; type: ADME, organism-based; details: in vivo, read-out: Vdss
[6] = (§3) Half life in po and iv dosed rat; type: ADME, organism-based; details: in vivo
Histamine H3 receptor [7] = molecular target: T1, Histamine H3 receptor; assay: Binding affinity at human histamine H3 receptor
[8] = molecular target: Sodium-dependent serotonin transporter (Rattus norvegicus, UniProt P31652); assay: Binding affinity at rat SERT
Chain of Sodium-dependent serotonin transporter (Rattus norvegicus, UniProt P31652) (P31652 whole entry): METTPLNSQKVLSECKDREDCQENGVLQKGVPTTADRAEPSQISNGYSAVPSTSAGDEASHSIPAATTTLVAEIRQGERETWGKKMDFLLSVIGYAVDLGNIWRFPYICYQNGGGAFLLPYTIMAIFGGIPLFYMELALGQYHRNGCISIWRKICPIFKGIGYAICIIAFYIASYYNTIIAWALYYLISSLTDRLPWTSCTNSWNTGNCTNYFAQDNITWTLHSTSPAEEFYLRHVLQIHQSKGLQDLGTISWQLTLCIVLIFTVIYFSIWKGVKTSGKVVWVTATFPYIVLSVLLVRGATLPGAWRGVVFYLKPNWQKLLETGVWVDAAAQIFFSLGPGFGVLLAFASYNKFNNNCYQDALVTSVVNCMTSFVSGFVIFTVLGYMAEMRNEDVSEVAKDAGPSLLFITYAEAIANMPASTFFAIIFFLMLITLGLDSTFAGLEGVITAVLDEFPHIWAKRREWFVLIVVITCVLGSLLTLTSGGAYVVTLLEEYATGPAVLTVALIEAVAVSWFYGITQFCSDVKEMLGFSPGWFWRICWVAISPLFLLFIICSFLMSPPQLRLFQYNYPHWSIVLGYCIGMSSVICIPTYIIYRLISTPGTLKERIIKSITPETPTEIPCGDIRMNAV

Rattus norvegicus [9] = assay: as §1; type: ADME, organism-based; details: in vivo
[10] = Cmax in rat brain at 10 mg/kg, po; type: ADME, organism-based; set-up: dose 10 mg/kg, route oral
Rattus norvegicus [11] = assay: as §2; type: ADME, organism-based; details: in vivo
Rattus norvegicus [12] = assay: as §3; type: ADME, organism-based; details: in vivo
[13] = molecular target: Sodium-dependent noradrenaline transporter (Homo sapiens, UniProt P23975); assay: Inhibition of [3H]nisoxetine uptake in human NET expressed in MDCK cells; type: cell-based
Chain of Sodium-dependent noradrenaline transporter (P23975 whole entry): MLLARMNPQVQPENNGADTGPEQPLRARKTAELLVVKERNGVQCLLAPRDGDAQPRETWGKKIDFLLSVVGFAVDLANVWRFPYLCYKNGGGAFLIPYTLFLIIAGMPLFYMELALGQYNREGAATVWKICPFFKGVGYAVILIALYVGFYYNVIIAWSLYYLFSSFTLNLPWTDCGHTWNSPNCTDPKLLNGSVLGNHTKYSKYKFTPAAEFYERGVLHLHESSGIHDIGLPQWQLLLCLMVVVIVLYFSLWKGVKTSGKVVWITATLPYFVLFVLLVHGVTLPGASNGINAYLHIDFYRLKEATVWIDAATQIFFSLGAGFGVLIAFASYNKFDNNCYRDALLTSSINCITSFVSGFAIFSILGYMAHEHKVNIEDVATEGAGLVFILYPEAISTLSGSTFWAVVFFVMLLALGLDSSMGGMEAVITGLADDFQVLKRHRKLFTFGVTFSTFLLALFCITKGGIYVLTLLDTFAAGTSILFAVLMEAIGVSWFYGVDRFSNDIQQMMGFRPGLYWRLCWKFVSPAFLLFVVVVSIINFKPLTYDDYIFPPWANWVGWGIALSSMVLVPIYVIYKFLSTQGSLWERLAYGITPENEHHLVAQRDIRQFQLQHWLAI

[14] = tested on: Voltage-gated calcium channel; assay: Binding affinity for calcium channel at 1 uM; type: protein-complex assay; details: human
Brain = assay: Drug level in rat brain at 0.1 mg/kg; type: ADME, organism-based; set-up: dose 0.1 mg/kg; details: in vivo, read-out: Drug uptake
[15] = molecular target: Sodium-dependent dopamine transporter (Homo sapiens, UniProt Q01959); assay: Inhibition of [3H]WIN-uptake in human DAT expressed in CHO cells; type: cell-based
Chain of Sodium-dependent dopamine transporter (Q01959 whole entry): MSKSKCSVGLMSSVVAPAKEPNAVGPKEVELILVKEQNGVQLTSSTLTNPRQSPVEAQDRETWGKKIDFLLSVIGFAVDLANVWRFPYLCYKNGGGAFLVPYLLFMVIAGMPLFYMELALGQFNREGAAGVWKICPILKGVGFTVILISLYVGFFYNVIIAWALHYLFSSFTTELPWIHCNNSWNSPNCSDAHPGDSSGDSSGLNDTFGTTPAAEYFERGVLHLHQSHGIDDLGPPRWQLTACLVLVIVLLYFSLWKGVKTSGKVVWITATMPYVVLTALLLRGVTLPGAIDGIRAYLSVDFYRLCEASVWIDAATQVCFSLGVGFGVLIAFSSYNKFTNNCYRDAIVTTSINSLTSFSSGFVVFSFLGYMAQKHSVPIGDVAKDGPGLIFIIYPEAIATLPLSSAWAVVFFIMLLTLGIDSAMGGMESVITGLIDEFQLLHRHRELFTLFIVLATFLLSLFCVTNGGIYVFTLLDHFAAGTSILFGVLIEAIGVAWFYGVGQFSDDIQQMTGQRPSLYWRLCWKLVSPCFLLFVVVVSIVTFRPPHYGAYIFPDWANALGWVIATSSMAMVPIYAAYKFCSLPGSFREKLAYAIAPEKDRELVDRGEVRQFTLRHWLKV
Procedure, shortened: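 Human DAT expressed in CHO cells; membranes were incubated on ice for 2 h with 10.9 nM [3H]-WIN 35,428, then harvested by rapid filtration. Nonspecific binding was defined with GBR-12909. Ki values are means of at least three experiments run in triplicate, with SEM.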

Rattus norvegicus [16] = species on record: Rattus norvegicus; assay: Ex vivo receptor occupancy at SERT in rat; type: functional
[17] = tested on: Voltage-gated potassium channel; assay: Binding affinity for potassium channel at 1 uM; type: protein assay; details: human
Rattus norvegicus [18] = species on record: Rattus norvegicus; assay: Ex vivo receptor occupancy at histamine H3 receptor in rat; type: functional

T1 sequence (Q9Y5N1 whole entry): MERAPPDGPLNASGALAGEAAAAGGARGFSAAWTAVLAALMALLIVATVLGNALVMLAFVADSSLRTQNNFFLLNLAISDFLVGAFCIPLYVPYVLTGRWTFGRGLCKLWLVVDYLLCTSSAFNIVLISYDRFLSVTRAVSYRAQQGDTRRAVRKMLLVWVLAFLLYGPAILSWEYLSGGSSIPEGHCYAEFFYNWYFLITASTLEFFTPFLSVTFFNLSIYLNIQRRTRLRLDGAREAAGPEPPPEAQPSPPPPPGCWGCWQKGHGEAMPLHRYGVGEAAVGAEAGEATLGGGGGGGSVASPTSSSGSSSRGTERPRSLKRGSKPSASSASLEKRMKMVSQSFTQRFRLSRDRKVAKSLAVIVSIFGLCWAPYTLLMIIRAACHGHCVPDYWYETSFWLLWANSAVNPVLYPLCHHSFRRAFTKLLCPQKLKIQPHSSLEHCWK

| Structure (SMILES) | Kb (Histamine H3 receptor [1]) [nM] | Ki [2] [nM] | Ki (Histamine H3 receptor [7]) [nM] | Ki [8] [nM] | also measured |
| --- | --- | --- | --- | --- | --- |
| COc1ccc(C2CN(C)Cc3cc(OCCCN4CCOCC4)ccc32)cc1 (stereo unspecified) | 2.29 |  |  |  |  |
| CCOc1ccc(C2CN(C)Cc3cc(OCCCN4CCC(F)CC4)ccc32)cc1 (stereo unspecified) |  | 4.7 | 7.3 | 2.7 | clearance [3]: 29.9 mL/min/kg; bioavailability [4]: 11%; Vd [5]: 15.5 L/kg; half-life [6]: 10.3 h |
| COc1ccc(C2CN(C)Cc3cc(OCCCN4CCC(F)CC4)ccc32)cc1Cl (stereo unspecified) | 6.17 | 5.7 | 9.7 | 5.3 |  |
| CN1Cc2cc(OCCCN3CCC(F)CC3)ccc2C(c2ccc(Cl)cc2)C1 (stereo unspecified) |  |  | 8.3 | 16 |  |
| CN1Cc2cc(OCCCN3CCC(F)CC3)ccc2C(c2ccccc2Cl)C1 (stereo unspecified) |  | 18 | 5.6 | 17 |  |
| CN1Cc2cc(OCCCN3CCC(F)CC3)ccc2C(c2ccc(Cl)c(Cl)c2)C1 (stereo unspecified) | 33.1 | 21 | 31 | 8.3 |  |
| CN1Cc2cc(OCCCN3CCC(F)CC3)ccc2C(c2cc(Cl)ccc2Cl)C1 (stereo unspecified) | 4.57 | 107 | 9.3 | 120 |  |
| CN1Cc2cc(OCCCN3CCC(F)CC3)ccc2C(c2ccc(C(F)(F)F)cc2)C1 (stereo unspecified) |  | 8.6 | 18 | 14 |  |
| CN1Cc2cc(OCCCN3CCC(F)CC3)ccc2C(c2cccc(C(F)(F)F)c2)C1 (stereo unspecified) |  | 15 | 11 | 30 |  |
| CN1Cc2cc(OCCCN3CCC(F)CC3)ccc2C(c2ccc(C#N)cc2)C1 (stereo unspecified) | 1.41 | 16 | 3.5 | 7.8 |  |
| Cc1ccc(C2CN(C)Cc3cc(OCCCN4CCC(F)CC4)ccc32)cc1 (stereo unspecified) |  | 13 | 8.3 | 4.4 |  |
| CN1Cc2cc(OCCCN3CCC(F)CC3)ccc2C(c2ccc(SC(F)(F)F)cc2)C1 (stereo unspecified) |  | 34 | 46 | 36 |  |
| CN1Cc2cc(OCCCN3CCC(F)CC3)ccc2C(c2ccc(OC(F)F)cc2)C1 (stereo unspecified) | 4.37 | 4.3 | 10 |  |  |
| COc1ccc([C@H]2CN(C)Cc3cc(OCCCN4CCOC[C@@H]4C)ccc32)cc1 | 2.95 |  | 6.9 |  |  |
| CN1Cc2cc(OCCCN3CCC(F)CC3)ccc2C(c2ccc(S(C)(=O)=O)cc2)C1 (stereo unspecified) |  | 135 |  | 22 |  |
| CN1Cc2cc(OCCCN3CCC(F)CC3)ccc2C(c2ccccc2)C1 (stereo unspecified) | 0.724 | 46 | 3.3 |  |  |
| COc1cccc(C2CN(C)Cc3cc(OCCCN4CCC(F)CC4)ccc32)c1 (stereo unspecified) | 0.851 | 4.3 | 2 | 4.3 |  |
| CN1Cc2cc(OCCCN3CCC(F)CC3)ccc2C(c2cccc(Cl)c2)C1 (stereo unspecified) | 1.38 | 24 |  |  |  |
| COc1ccc(C2CN(C)Cc3cc(OCCCN4CCC(F)CC4)ccc32)cc1 (racemic) |  | 2.7 |  | 1.7 | F (Rattus norvegicus [9]): 6%; Cmax [10]: 1500 nM; Vdss (Rattus norvegicus [11]): 19.9 L/kg; t1/2 (Rattus norvegicus [12]): 16 h |
| CSc1ccc(C2CN(C)Cc3cc(OCCCN4CCC(F)CC4)ccc32)cc1 (racemic) |  |  |  | 2 | Ki [13]: 118 nM; Activity [14]: Not Active; concentration (Brain): 130 nM; clearance [3]: 18.5 mL/min/kg; bioavailability [4]: 21%; Cmax [10]: 2400 nM; Ki [15]: 46 nM; Vd [5]: 9.6 L/kg; half-life [6]: 9.9 h; ED50 (Rattus norvegicus [16]): 0.1 mg/kg; Activity [17]: Not Active; ED50 (Rattus norvegicus [18]): 0.05 mg/kg |
| COc1ccc(C2CN(C)Cc3cc(OCCCN4CCC(F)CC4)ccc32)cc1 (single isomer, unassigned; (-)) |  | 9.3 |  | 4.5 |  |
| COc1ccc(C2CN(C)Cc3cc(OCCCN4CCC(F)CC4)ccc32)cc1 (stereo in doubt; 12b) |  |  |  |  | clearance [3]: 32.3 mL/min/kg; F (Rattus norvegicus [9]): 13%; Vdss (Rattus norvegicus [11]): 5.1 L/kg; half-life [6]: 13.3 h |
| CSc1ccc(C2CN(C)Cc3cc(OCCCN4CCC(F)CC4)ccc32)cc1 (stereo in doubt; 12o) |  | 8.8 |  | 2.3 |  |
| CSc1ccc(C2CN(C)Cc3cc(OCCCN4CCC(F)CC4)ccc32)cc1 (stereo in doubt; (-)/-12p) |  | 4.2 |  | 5 |  |
